EC50 data for 13 compounds are collected here from PubChem BioAssay AID624179 (Johns Hopkins Ion Channel Center, 2012).

In general, pEC50 refers to −log10 of the EC50, conventionally taken in molar units.

pEC50: −log10 of the molar value.

The test relates to HEK293 M3R/RGS4, carbachol calcium flux, Fluo4. As to the kind of experiment: RGS4 potentiator concentration-response, SAR follow-up, cell-based, HEK293 M3R/RGS4, calcium flux, SAR compounds (AID 624179). The procedure, abridged: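 Material: HEK293 M3R cells with induced RGS4 / Doses: 10-point concentration series / Replicates: each concentration tested in triplicate / Timing: 20 min compound pre-incubation at room temperature / Buffer or medium: HBSS-HEPES assay buffer, pH 7.4 / Also added: carbachol at EC20 / Technique: calcium flux fluorescence with Fluo-4 dye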

In the case of `CCCCn1c(-c2csc(CCC)c2)n[nH]c1=S`, the pEC50 is 5.65.
The value for `Cc1ccc(NC(=O)c2cc(-c3cccs3)nc3ccccc23)nc1` was 5.46.
The value for `O=C(CNc1ccccc1)c1ccc([N+](=O)[O-])cc1` was 5.20; that for `S=c1[nH]nc(-c2ccc(Cl)cc2)n1CC1CCCO1` (stereo not drawn) was 5.25; that for `CCn1cc(CN2CCC(n3nccc3NC(=O)c3ccc(OC)cc3)CC2)cn1` was 5.53.
For `COC(=O)c1cccc(Nc2nc(-c3cccnc3)nc3ccccc23)c1`, the pEC50 was 5.69.
For `O=C(CNC1CCCCCC1)Nc1ccc(S(=O)(=O)NC2CC2)cc1` the value was 5.23.
For `CC(C)Cn1c(-c2ccc(F)cc2)n[nH]c1=S` the value was 5.50.
`Cc1ccc(S(=O)(=O)c2ccc(Oc3cccc(C)c3)cc2)cc1`: the pEC50 is 5.56.
As for `COC(=O)C1CCCN(C(=O)c2cc(-c3ccc(C)cc3)nc3ccccc23)C1` (stereo not drawn), the pEC50 was 5.33.
The value for `CCN1CCCC1CNCc1ccccc1OCc1ccc(F)cc1` (stereo not drawn) was 5.14.
The value for `CN(Cc1ccc(F)cc1)C(=O)C(c1ccccc1)c1ccccc1` was 5.66; that for `O=C(Nc1ccccc1N1CCN(C(=O)c2ccccc2)CC1)c1ccc(Cl)o1` was 5.33.
